Data set [1] relates to Plasma. As to the kind of experiment: Drug level in human plasma treated with (3S,6S,9R,12S,15S,18S,21S,24S,27R)-15-((1H-imidazol-5-yl)methyl)-1-((S)-1-((S)-2-((S)-2-((R)-2-acetamido-3-mercaptopropanamido)-3-hydroxypropanamido)-3-(1H-indol-3-yl)propanoyl)pyrrolidin-2-yl)-18-(3-amino-3-oxopropyl)-21-(carboxymethyl)-6-(3-guanidinopropyl)-12,24-diisobutyl-9,27-bis(mercaptomethyl)-3-methyl-1,4,7,10,13,16,19,22,25-nonaoxo-2,5,8,11,14,17,20,23,26-nonaazaoctacosan-28-oic acid at 50 uM after 18 hrs by MALDI-TOF analysis. Format: ADME, cell-free. In short, it runs like this:
(§1)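 Peptide from a 1 mM DMSO stock was diluted to 50 μM in citrated mouse, rat or human plasma and incubated at 37 °C for up to 2 days. Samples taken at time points were quenched in 1:1 acetonitrile/methanol and centrifuged. The supernatant was mixed with ammonium bicarbonate in acetonitrile/water, and parent peptide and metabolites were detected by MALDI-TOF.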

In data set [2] the target is Plasma kallikrein (Homo sapiens, UniProt P03952). Briefly: Inhibition of human plasma kallikrein using fluorogenic H-Pro-Phe-Arg-AMC peptide as substrate preincubated for 15 mins followed by substrate addition measured by fluorescence-based assay. The settings on record: read-out: Ki(app).
The test system of data set [3] is Plasma. As to the kind of experiment: Drug level in rat plasma treated with (3S,6S,9R,12S,15S,18S,21S,24S,27R)-15-((1H-imidazol-5-yl)methyl)-1-((S)-1-((S)-2-((S)-2-((R)-2-acetamido-3-mercaptopropanamido)-3-hydroxypropanamido)-3-(1H-indol-3-yl)propanoyl)pyrrolidin-2-yl)-18-(3-amino-3-oxopropyl)-21-(carboxymethyl)-6-(3-guanidinopropyl)-12,24-diisobutyl-9,27-bis(mercaptomethyl)-3-methyl-1,4,7,10,13,16,19,22,25-nonaoxo-2,5,8,11,14,17,20,23,26-nonaazaoctacosan-28-oic acid at 50 uM after 18 hrs by MALDI-TOF analysis. Format: ADME, cell-free. In outline: as §1

Data set [4] concerns the target Plasma kallikrein (Rattus norvegicus, UniProt P14272). Briefly: Inhibition of recombinant Sprague-Dawley rat plasma kallikrein using fluorogenic H-Pro-Phe-Arg-AMC peptide as substrate preincubated for 15 mins followed by substrate addition measured by fluorescence-based assay. The settings on record: read-out: Ki(app).
The next data set concerns the target (UniProt A0A8D1M4K5). As to the kind of experiment: Inhibition of pig plasma kallikrein using fluorogenic H-Pro-Phe-Arg-AMC peptide as substrate preincubated for 15 mins followed by substrate addition measured by fluorescence-based assay. On the set-up: species or system Sus scrofa. The settings on record: read-out: Ki(app).
Data set [5] can be described thus: Inhibition of rabbit plasma kallikrein using fluorogenic H-Pro-Phe-Arg-AMC peptide as substrate preincubated for 15 mins followed by substrate addition measured by fluorescence-based assay. On the set-up: species or system Oryctolagus cuniculus. The settings on record: read-out: Ki(app). In outline:
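Assays ran at 25 °C in 50 mM Tris-HCl, 250 mM NaCl, 1.5 μM BSA, pH 7.5. PKal (nominal 1–2 nM) was preincubated 15 min with serially diluted peptide. […] Human PKal was purified from plasma; rat PKal was made in-house or bought; other species were purified in-house from kaolin-activated plasma.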

Data set [6] in a line: Aqueous solubility of the compound in buffer. Format: physicochemical.

pKi: −log10 of the molar value. *1 amine or outer side, *2 acyl side, *3 side chain or, on linkers, in order; H or OH if unused. Where a SMILES comes first, the peptide text is derived from it. Bridges are numbered along the chain shown (N, C = ends). Roman numbers before positions name the chains, in order. [ ]: non-standard residue; d: D form. ξ: configuration not given here. X1 = CC(=O)N[C@@H](CSCc1cc(C[*:1])cc(C[*:2])c1)C(=O)O; TBMB = c1c(C[*:1])cc(C[*:3])cc1C[*:2]; hArg = N=C(N)NCCCC[C@H](N)C(=O)O; ξAze = O=C(O)C1CCN1

Plasma kallikrein (Homo sapiens, UniProt P03952), sequence (P03952 20-390 limits assumed): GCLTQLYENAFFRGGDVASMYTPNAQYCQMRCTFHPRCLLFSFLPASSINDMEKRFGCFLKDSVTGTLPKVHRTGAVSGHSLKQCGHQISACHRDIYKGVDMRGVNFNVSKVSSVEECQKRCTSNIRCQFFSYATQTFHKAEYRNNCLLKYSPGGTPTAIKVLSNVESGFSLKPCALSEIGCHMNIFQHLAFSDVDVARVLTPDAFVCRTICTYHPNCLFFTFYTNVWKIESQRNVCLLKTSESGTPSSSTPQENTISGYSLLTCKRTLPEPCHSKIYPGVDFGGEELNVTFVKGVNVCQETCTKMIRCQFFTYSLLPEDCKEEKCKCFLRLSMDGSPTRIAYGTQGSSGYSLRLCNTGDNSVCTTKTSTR
Plasma kallikrein (Homo sapiens, UniProt P03952), sequence (P03952 391-638 limits assumed): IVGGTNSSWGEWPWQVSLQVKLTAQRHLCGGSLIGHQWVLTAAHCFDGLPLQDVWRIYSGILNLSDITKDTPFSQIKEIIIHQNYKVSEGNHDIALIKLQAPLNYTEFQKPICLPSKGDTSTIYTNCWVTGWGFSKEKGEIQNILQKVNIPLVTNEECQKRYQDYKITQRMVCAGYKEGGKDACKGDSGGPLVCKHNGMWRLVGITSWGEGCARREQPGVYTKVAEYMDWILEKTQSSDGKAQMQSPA
Plasma kallikrein (Rattus norvegicus, UniProt P14272), sequence (P14272 20-390 limits assumed): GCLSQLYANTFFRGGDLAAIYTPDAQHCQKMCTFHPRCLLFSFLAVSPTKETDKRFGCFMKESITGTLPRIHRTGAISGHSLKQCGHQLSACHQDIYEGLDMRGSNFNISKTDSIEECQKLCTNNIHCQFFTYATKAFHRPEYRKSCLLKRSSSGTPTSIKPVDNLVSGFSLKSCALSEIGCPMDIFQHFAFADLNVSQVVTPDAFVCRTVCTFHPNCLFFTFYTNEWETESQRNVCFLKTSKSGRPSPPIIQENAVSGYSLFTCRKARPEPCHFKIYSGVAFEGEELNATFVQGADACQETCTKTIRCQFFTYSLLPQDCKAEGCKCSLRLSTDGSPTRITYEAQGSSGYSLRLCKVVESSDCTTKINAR
Plasma kallikrein (Rattus norvegicus, UniProt P14272), sequence (P14272 391-638 limits assumed): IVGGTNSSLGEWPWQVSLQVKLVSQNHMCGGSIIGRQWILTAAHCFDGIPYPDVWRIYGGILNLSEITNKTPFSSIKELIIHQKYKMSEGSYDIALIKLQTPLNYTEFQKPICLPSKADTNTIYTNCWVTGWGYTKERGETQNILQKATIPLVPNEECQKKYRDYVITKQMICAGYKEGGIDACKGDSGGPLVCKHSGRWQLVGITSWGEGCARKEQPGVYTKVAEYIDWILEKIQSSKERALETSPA

Consider `CC(=O)N[C@@H](CSCc1cc2cc(c1)CSC[C@H](N)C(=O)N[C@@H](CC(C)C)C(=O)N[C@@H](Cc1cnc[nH]1)C(=O)N[C@@H](CCC(N)=O)C(=O)N[C@@H](CC(=O)O)C(=O)N[C@@H](CC(C)C)C(=O)N[C@H](C(=O)O)CSC2)C(=O)N[C@@H](CO)C(=O)N[C@@H](Cc1c[nH]c2ccccc12)C(=O)N1CCC[C@H]1C(=O)N[C@@H](C)C(=O)O` (I: H-CLHQDLC-OH / II: Ac-CSWPA-OH; linker I:1-I:7-II:1 via TBMB), for which the Drug metabolism result with Plasma [1] was “Metabolite_Detected”.
Turning to `CC(=O)N[C@H]1CSCc2cc3cc(c2)CSC[C@H](NC(=O)[C@H](CCCCNC(=N)N)NC(=O)[C@H](Cc2ccc(O)cc2)NC(=O)C2CCN2C(=O)[C@H](Cc2ccccc2)NC(=O)[C@H](CO)NC1=O)C(=O)N[C@@H](CC(C)C)C(=O)N[C@@H](Cc1cnc[nH]1)C(=O)N[C@@H](CCC(N)=O)C(=O)N[C@@H](CC(=O)O)C(=O)N[C@@H](CC(C)C)C(=O)N[C@H](C(=O)O)CSC3` (stereo partly drawn) (Ac-CSF[ξAze]Y[hArg]CLHQDLC-OH; linker 1-7-13 via TBMB), the pKi at Plasma kallikrein [2] is 9.68.
With `CC(=O)N[C@H]1CSCc2cc3cc(c2)CSC[C@H](NC(=O)[C@H](CCCNC(=N)N)NC(=O)[C@H](C)NC(=O)C2CCN2C(=O)[C@H](Cc2c[nH]c4ccccc24)NC(=O)[C@H](CO)NC1=O)C(=O)N[C@@H](CC(C)C)C(=O)N[C@@H](Cc1cnc[nH]1)C(=O)N[C@@H](CCC(N)=O)C(=O)N[C@@H](CC(=O)O)C(=O)N[C@@H](CC(C)C)C(=O)N[C@H](C(=O)O)CSC3` (stereo partly drawn) (Ac-CSW[ξAze]ARCLHQDLC-OH; linker 1-7-13 via TBMB), at Plasma kallikrein [2], the pKi was 10.22.
On to `CC(=O)N[C@H]1CSCc2cc(CSC[C@H](NC(=O)[C@H](CC(C)C)NC(=O)[C@@H](N)CC(=O)O)C(=O)O)cc(c2)CSC[C@@H](C(=O)N[C@@H](CC(C)C)C(=O)O)NC(=O)[C@H](CCCNC(=N)N)NC(=O)[C@H](C)NC(=O)[C@@H]2CCCN2C(=O)[C@H](Cc2c[nH]c3ccccc23)NC(=O)[C@H](CO)NC1=O`, for which the Drug metabolism entry in the data set with Plasma [3] was “Metabolite_Detected”.
As for `CC(=O)N[C@H]1CSCc2cc3cc(c2)CSC[C@H](NC(=O)[C@H](CCCNC(=N)N)NC(=O)[C@H](Cc2ccc(O)cc2)NC(=O)[C@@H]2CCCN2C(=O)[C@H](Cc2ccccc2)NC(=O)[C@H](CO)NC1=O)C(=O)N[C@@H](C)CN[C@@H](Cc1cnc[nH]1)C(=O)N[C@@H](CCC(N)=O)C(=O)N[C@@H](CC(=O)O)C(=O)N[C@@H](CC(C)C)C(=O)N[C@H](C(=O)O)CSC3`, at Plasma kallikrein [2], the pKi was 8.89.
Consider `CC(=O)N[C@H]1CSCc2cc(cc(CSC[C@H](NC(=O)[C@H](CC(C)C)NC(=O)[C@@H](N)CC(=O)O)C(=O)O)c2)CSC[C@@H](C(=O)O)NC(=O)[C@H](CCCNC(=N)N)NC(=O)[C@H](C)NC(=O)[C@@H]2CCCN2C(=O)[C@H](Cc2c[nH]c3ccccc23)NC(=O)[C@H](CO)NC1=O`, for which the Drug metabolism result in the data set on Plasma [3] is given as “Metabolite_Detected”.
Regarding `CC(=O)N[C@H]1CSCc2cc(cc(CSC[C@H](NC(=O)[C@H](CC(C)C)NC(=O)[C@H](CC(=O)O)NC(=O)[C@H](CCC(N)=O)NC(=O)[C@@H](N)Cc3cnc[nH]3)C(=O)O)c2)CSC[C@@H](C(=O)O)NC(=O)[C@H](CCCNC(=N)N)NC(=O)[C@H](C)NC(=O)[C@@H]2CCCN2C(=O)[C@H](Cc2c[nH]c3ccccc23)NC(=O)[C@H](CO)NC1=O` (I: Ac-CSWPARC-OH / II: H-HQDLC-OH; linker I:1-I:7-II:5 via TBMB), the Drug metabolism entry in the data set on Plasma [3] was “Metabolite_Detected”.
`CC(=O)N[C@@H](CSCc1cc2cc(c1)CSC[C@H](N)C(=O)N[C@@H](CC(C)C)C(=O)N[C@@H](Cc1cnc[nH]1)C(=O)N[C@@H](CCC(N)=O)C(=O)N[C@@H](CC(=O)O)C(=O)N[C@@H](CC(C)C)C(=O)N[C@H](C(=O)O)CSC2)C(=O)N[C@@H](CO)C(=O)O`: the Drug metabolism entry with Plasma [1] is recorded as “Metabolite_Detected”.
As for `CC[C@H](C)[C@@H]1NC(=O)[C@H](CC(=O)O)NC(=O)[C@@H]2CCCN2C(=O)[C@H](Cc2ccc(O)cc2)NC(=O)[C@H](Cc2ccc(O)cc2)NC(=O)[C@H](C(C)C)NC(=O)[C@@H]2CSCc3cc(cc(c3)CSC[C@@H](C(=O)N[C@@H](C)C(=O)O)NC1=O)CSC[C@H](NC(=O)[C@H](C)N)C(=O)N[C@@H](CC(N)=O)C(=O)N[C@@H](CC(N)=O)C(=O)N[C@@H](Cc1ccccc1)C(=O)N1CCC[C@H]1C(=O)N[C@@H](Cc1ccccc1)C(=O)N[C@@H](CCCNC(=N)N)C(=O)N2` (H-ACNNFPFRCVYYPDICA-OH; linker 2-9-16 via TBMB), the pKi at Plasma kallikrein [2] was 9.36.
Regarding `CC(C)C[C@@H]1NC(=O)[C@H](CC(=O)O)NC(=O)[C@H](CCC(N)=O)NC(=O)[C@H](Cc2cnc[nH]2)NC(=O)[C@H](CC(C)C)NC(=O)[C@@H]2CSCc3cc(cc(c3)CSC[C@@H](C(=O)N[C@@H](C)C(=O)O)NC1=O)CSC[C@H](NC(=O)[C@H](C)N)C(=O)N[C@@H](CO)C(=O)N[C@@H](Cc1c[nH]c3ccccc13)C(=O)N1CCC[C@H]1C(=O)N[C@@H](C)C(=O)N[C@@H](CCCNC(=N)N)C(=O)N2` (H-ACSWPARCLHQDLCA-OH; linker 2-8-14 via TBMB), the pKi on Plasma kallikrein [4] was 9.05; on Plasma kallikrein [2], 10.15.
On to `CC(=O)N[C@H]1CSCc2cc3cc(c2)CSC[C@H](NC(=O)[C@H](CCCNC(=N)N)NC(=O)[C@H](Cc2ccc(O)cc2)NC(=O)[C@@H]2CCCN2C(=O)[C@H](Cc2ccccc2)NC(=O)[C@H](CO)NC1=O)C(=O)N[C@@H](CC(C)C)C(=O)N[C@@H](Cc1cnc[nH]1)C(=O)N[C@@H](CCC(N)=O)C(=O)N[C@@H](CC(=O)O)C(=O)N[C@@H](CC(C)C)C(=O)N[C@H](C(=O)O)CSC3` (Ac-CSFPYRCLHQDLC-OH; linker 1-7-13 via TBMB), for which the pKi at Plasma kallikrein [4] is 7.96; on Plasma kallikrein [2] it was 9.41; on (UniProt A0A8D1M4K5), 7.66; in data set [5], 7.08.
`CC[C@H](C)[C@@H]1NC(=O)[C@H](CC(=O)O)NC(=O)[C@@H]2CCCN2C(=O)[C@H](Cc2ccc(O)cc2)NC(=O)[C@H](Cc2ccc(O)cc2)NC(=O)[C@H](C(C)C)NC(=O)[C@@H]2CSCc3cc(cc(c3)CSC[C@@H](C(=O)N[C@@H](C)C(=O)O)NC1=O)CSC[C@H](NC(=O)[C@H](C)N)C(=O)N[C@@H](CO)C(=O)N[C@@H](Cc1ccccc1)C(=O)N1CCC[C@H]1C(=O)N[C@@H](Cc1ccc(O)cc1)C(=O)N[C@@H](CCCNC(=N)N)C(=O)N2` (H-ACSFPYRCVYYPDICA-OH; linker 2-8-15 via TBMB): the solubility result in data set [6] is listed as “Insoluble”.
As for `CC(=O)N[C@@H](CSCc1cc2cc(c1)CSC[C@H](N)C(=O)N[C@@H](CC(C)C)C(=O)N[C@@H](Cc1cnc[nH]1)C(=O)N[C@@H](CCC(N)=O)C(=O)N[C@@H](CC(=O)O)C(=O)N[C@@H](CC(C)C)C(=O)N[C@H](C(=O)O)CSC2)C(=O)O` (H-CLHQDLC-OH; linker 1-7 via X1), in the data set with Plasma [1], the Drug metabolism result is given as “Metabolite_Detected”.
With `CC(=O)N[C@H]1CSCc2cc3cc(c2)CSC[C@H](NC(=O)[C@H](CCCCNC(=N)N)NC(=O)[C@H](C)NC(=O)C2CCN2C(=O)[C@H](Cc2c[nH]c4ccccc24)NC(=O)[C@H](CO)NC1=O)C(=O)N[C@@H](CC(C)C)C(=O)N[C@@H](Cc1cnc[nH]1)C(=O)N[C@@H](CCC(N)=O)C(=O)N[C@@H](CC(=O)O)C(=O)N[C@@H](CC(C)C)C(=O)N[C@H](C(=O)O)CSC3` (stereo partly drawn) (Ac-CSW[ξAze]A[hArg]CLHQDLC-OH; linker 1-7-13 via TBMB), the negative logarithm of the Ki (pKi) on Plasma kallikrein [2] was 9.85.

A word on the pKi: it is −log10 of the Ki, conventionally taken in molar units.

The record behind these values is ChEMBL document CHEMBL4033799, “Stable and Long-Lasting, Novel Bicyclic Peptide Plasma Kallikrein Inhibitors for the Treatment of Diabetic Macular Edema” (J Med Chem, 2018).
